Reference: ChEMBL document CHEMBL2203216, “Fluoride enhances the activity of fungicides that destabilize cell membranes” (2012)
Calls of active or inactive are those of the source. The calls are words filed in the database; no cut-off is given here. Numbered stars: 1 amine (or outer) side, 2 acyl side, 3 side chain; on linkers, the order of the positions; unused ones are H or OH. Bridge positions count the residues as written; N and C are the ends. Square brackets hold non-standard residues; d marks the D form. Peptide text beside a SMILES is read from it. * marks the point of attachment. Orn(4R-OH,5R-OH) = O=C([C@H](C[C@@H](O)[C@@H](O)N[*:3])N[*:1])[*:2]; hTyr(3S-OH,4S-OH) = N[C@H](C(=O)O)[C@H](O)[C@@H](O)c1ccc(O)cc1; Pro(3S-OH,4S-Me) = C[C@H]1CN[C@H](C(=O)O)[C@H]1O; Palmitoyl = CCCCCCCCCCCCCCCC(=O)*; Hyp = O=C(O)[C@@H]1C[C@@H](O)CN1

Columns and labels:
Saccharomyces cerevisiae [1] = assay: Antifungal activity against Saccharomyces cerevisiae MYH 500 assessed as growth inhibition in presence of 30 mM sodium fluoride after 9 hrs; assay type: functional, organism-based
In short: (§1)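 S. cerevisiae growth in liquid medium with amphotericin B over a concentration series, plus a fixed 30 mM or 80 mM of NaF, KCl or NaCl. Cultures were shaken at 30°C for 9 h.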

Saccharomyces cerevisiae [2] = assay: Antifungal activity against Saccharomyces cerevisiae MYH 500 assessed as growth inhibition in presence of 80 mM sodium fluoride after 9 hrs; assay type: functional, organism-based; in short: as §1
Neurospora crassa [3] = assay: Antifungal activity against Neurospora crassa FGSC 2225 assessed as growth inhibition in presence of 30 mM sodium fluoride after 24 hrs relative to untreated control; assay type: functional
In short: (§2)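 Filamentous fungus grown in liquid medium tubes with fluoride plus a drug series. Growth was scored visually after 24 h. The endpoint was the lowest concentration tube showing little or no visible growth.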

Saccharomyces cerevisiae [4] = assay: Antifungal activity against Saccharomyces cerevisiae MYH 500 assessed as growth inhibition in presence of 30 mM Kcl after 9 hrs; assay type: functional, organism-based; in short: as §1
Saccharomyces cerevisiae [5] = assay: Antifungal activity against Saccharomyces cerevisiae MYH 500 assessed as growth inhibition at 300 nM after 48 hrs; assay type: functional, organism-based
In short: (§3)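 S. cerevisiae growth curves in liquid medium over 48 h. Amphotericin B was tested alone or at a fixed 10 nM or 20 nM with a range of sodium fluoride concentrations. Growth was followed as culture density.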

Aspergillus nidulans [6] = assay: Antifungal activity against Aspergillus nidulans ATCC 38163 assessed as growth inhibition in presence of 30 mM sodium fluoride after 24 hrs; assay type: functional, organism-based
Neurospora crassa [7] = assay: Antifungal activity against Neurospora crassa FGSC 2225 assessed as growth inhibition in presence of 10 mM sodium fluoride after 24 hrs relative to untreated control; assay type: functional; in short: as §2
Saccharomyces cerevisiae [8] = assay: Antifungal activity against Saccharomyces cerevisiae MYH 500 assessed as growth inhibition in presence of 30 mM sodium fluoride after 48 hrs relative to untreated control; assay type: functional
Saccharomyces cerevisiae [9] = assay: Antifungal activity against Saccharomyces cerevisiae MYH 500 at 30 to 70 nM after 48 hrs; assay type: functional, organism-based; in short: as §3
Saccharomyces cerevisiae [10] = assay: Antifungal activity against Saccharomyces cerevisiae MYH 500 assessed as growth inhibition in presence of 80 mM Kcl after 9 hrs; assay type: functional, organism-based; in short: as §1
Saccharomyces cerevisiae [11] = assay: Antifungal activity against Saccharomyces cerevisiae MYH 500 assessed as growth inhibition in presence of 80 mM NaCl after 9 hrs; assay type: functional, organism-based; in short: as §1
Saccharomyces cerevisiae [12] = assay: Antifungal activity against Saccharomyces cerevisiae MYH 500 at 10 nM after 48 hrs; assay type: functional, organism-based; in short: as §3
Saccharomyces cerevisiae [13] = assay: Potentiation of fluoride-induced antimicrobial effect against Saccharomyces cerevisiae MYH 500 assessed as increase in growth inhibition at 10 nM in presence of 30 to 100 mM sodium fluoride after 48 hrs; assay type: functional, organism-based; in short: as §3
Saccharomyces cerevisiae [14] = assay: Potentiation of fluoride-induced antimicrobial effect against Saccharomyces cerevisiae MYH 500 assessed as increase in growth inhibition at 20 nM in presence of 30 to 100 mM sodium fluoride after 48 hrs; assay type: functional, organism-based; in short: as §3
Neurospora crassa [15] = assay: Antifungal activity against Neurospora crassa FGSC 2225 assessed as growth inhibition at 300 nM after 24 hrs; assay type: functional, organism-based
In short: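 N. crassa, a filamentous fungus, was grown in liquid medium with amphotericin B for 24 h. Growth was scored visually in tubes, and the lowest concentration showing little or no visible growth was noted.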

Saccharomyces cerevisiae [16] = assay: Potentiation of fluoride-induced antimicrobial effect against Saccharomyces cerevisiae MYH 500 assessed as increase in growth inhibition at 10 nM in presence of 60 mM sodium fluoride after 48 hrs; assay type: functional, organism-based; in short: as §3
Saccharomyces cerevisiae [17] = assay: Antifungal activity against Saccharomyces cerevisiae MYH 500 assessed as growth inhibition in presence of 30 mM NaCl after 9 hrs; assay type: functional, organism-based; in short: as §1
Aspergillus nidulans [18] = assay: Antifungal activity against Aspergillus nidulans ATCC 38163 assessed as growth inhibition in presence of 10 mM sodium fluoride after 24 hrs; assay type: functional, organism-based
Saccharomyces cerevisiae [19] = assay: Antifungal activity against Saccharomyces cerevisiae MYH 500 assessed as growth inhibition in presence of 80 mM sodium fluoride after 48 hrs relative to untreated control; assay type: functional
Saccharomyces cerevisiae [20] = assay: Antifungal activity against Saccharomyces cerevisiae MYH 500 assessed as growth inhibition at 3 mM in presence of 30 mM sodium fluoride after 48 hrs relative to untreated control; assay type: functional
Saccharomyces cerevisiae [21] = assay: Antifungal activity against Saccharomyces cerevisiae MYH 500 assessed as growth inhibition at 3 mM after 48 hrs; assay type: functional, organism-based
Saccharomyces cerevisiae [22] = assay: Antifungal activity against Saccharomyces cerevisiae MYH 500 assessed as growth inhibition at 3 mM in presence of 30 mM sodium fluoride after 24 hrs relative to untreated control; assay type: functional, organism-based

Molecule: CN(C/C=C/C#CC(C)(C)C)Cc1cccc2ccccc12
- growth inhibition (GI) (Saccharomyces cerevisiae [1]): inactive
- growth inhibition (GI) (Saccharomyces cerevisiae [2]): inactive

Molecule: Cc1cccc(N(C)C(=S)Oc2ccc3ccccc3c2)c1
- growth inhibition (GI) (Saccharomyces cerevisiae [1]): inactive
- growth inhibition (GI) (Saccharomyces cerevisiae [2]): inactive

Molecule: C[C@@H]1[C@H](O)[C@@H](C)/C=C/C=C/C=C/C=C/C=C/C=C/C=C/[C@H](O[C@@H]2O[C@H](C)[C@@H](O)[C@H](N)[C@@H]2O)C[C@@H]2O[C@](O)(C[C@@H](O)C[C@@H](O)[C@H](O)CC[C@@H](O)C[C@@H](O)CC(=O)O[C@H]1C)C[C@H](O)[C@H]2C(=O)O [AMPHOTERICIN B]
- fold change (FC) (Neurospora crassa [3]): 10
- growth inhibition (GI) (Saccharomyces cerevisiae [4]): Active
- growth inhibition (GI) (Saccharomyces cerevisiae [5]): Active
- growth inhibition (GI) (Aspergillus nidulans [6]): Active
- fold change (FC) (Neurospora crassa [7]): 4
- fold change (FC) (Saccharomyces cerevisiae [8]): 10
- Activity (Saccharomyces cerevisiae [9]): inactive
- growth inhibition (GI) (Saccharomyces cerevisiae [10]): Active
- growth inhibition (GI) (Saccharomyces cerevisiae [11]): Active
- Activity (Saccharomyces cerevisiae [12]): inactive
- growth inhibition (GI) (Saccharomyces cerevisiae [13]): Active
- growth inhibition (GI) (Saccharomyces cerevisiae [14]): Active
- growth inhibition (GI) (Neurospora crassa [15]): inactive
- growth inhibition (GI) (Saccharomyces cerevisiae [16]): Active
- growth inhibition (GI) (Saccharomyces cerevisiae [17]): Active
- growth inhibition (GI) (Aspergillus nidulans [18]): Active
- fold change (FC) (Saccharomyces cerevisiae [19]): 30

Molecule: CCC(C)n1ncn(-c2ccc(N3CCN(c4ccc(OCC5COC(Cn6cncn6)(c6ccc(Cl)cc6Cl)O5)cc4)CC3)cc2)c1=O (centres undefined)
- growth inhibition (GI) (Saccharomyces cerevisiae [1]): inactive
- growth inhibition (GI) (Saccharomyces cerevisiae [2]): inactive

Molecule: NYSTATIN
- growth inhibition (GI) (Saccharomyces cerevisiae [1]): Active
- growth inhibition (GI) (Saccharomyces cerevisiae [2]): Active

Molecule: CCCCCCCCCCCCCCCC(=O)N[C@H]1C[C@@H](O)[C@@H](O)NC(=O)[C@@H]2[C@@H](O)[C@@H](C)CN2C(=O)[C@H]([C@@H](C)O)NC(=O)[C@H]([C@H](O)[C@@H](O)c2ccc(O)cc2)NC(=O)[C@@H]2C[C@@H](O)CN2C(=O)[C@H]([C@@H](C)O)NC1=O (Palmitoyl-[Orn(4R-OH,5R-OH)]T[Hyp][hTyr(3S-OH,4S-OH)]T[Pro(3S-OH,4S-Me)]; lactam 1-C)
- growth inhibition (GI) (Saccharomyces cerevisiae [1]): inactive

Molecule: N=C(N)NCCC[C@@H]1NC(=O)[C@H](CCCNC(=N)N)NC(=O)[C@H](CCCNC(=N)N)NC(=O)[C@H](CCCNC(=N)N)NC(=O)[C@H](CCCNC(=N)N)NC(=O)[C@H](CCCNC(=N)N)NC(=O)[C@H](CCCNC(=N)N)NC1=O [NOVEXATIN]
- fold change (FC) (Saccharomyces cerevisiae [20]): >3
- growth inhibition (GI) (Saccharomyces cerevisiae [21]): Active
- growth inhibition (GI) (Saccharomyces cerevisiae [22]): Active
